Measurements as given in ChEMBL document CHEMBL1131188, “Synthesis and cytotoxicity of 2-methyl-4, 9-dihydro-1-substituted-1H-imidazo[4,5-g]quinoxaline-4,9-diones and 2,3-disubstituted-5,10-pyrazino[2,3-g]quinoxalinediones” (J Med Chem, 1998).

How the values were obtained:
MKN-45 = assay: Cytotoxicity of compound against human gastric adenocarcinoma cell line (MKN 45); type: functional, cell-based
Method in brief: (§1)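 MTT assay: compounds dissolved in DMSO at 1 mM (stock), diluted in RPMI-FCS to various concentrations; single-cell suspensions treated at 37 °C, 5% CO2 for 4 days; MTT added for further 4 h, acid–isopropanol added, OD read at 540 nm. Fractional inhibition = 1 − OD sample/control; IC50 from Chou median-effect analysis; mean of triplicate experiments.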

PC-14 = assay: Cytotoxicity of compound against human lung adenocarcinoma cell line (PC14); type: functional, cell-based; method in brief: as §1

| Molecule | IC50 (MKN-45; Homo sapiens, MKN-45) [µM] | IC50 (PC-14; Homo sapiens, PC-14) [µM] | IC50 (MKN-45; mkn-45) [µM] | IC50 (PC-14; pc-14) [µM] |
| --- | --- | --- | --- | --- |
| CCc1nc2c(nc1CC)C(=O)c1nccnc1C2=O | 7.61 | 20.5 |  |  |
| CCn1c(C)nc2c1C(=O)c1nccnc1C2=O | 93.1 | 130 |  |  |
| CCc1nc2c(nc1C)C(=O)c1nccnc1C2=O | 13 | 67.5 |  |  |
| Cc1nc2c(n1C)C(=O)c1nccnc1C2=O | 34.1 | 38.7 |  |  |
| O=C1c2nccnc2C(=O)c2nccnc21 | 20.1 | 76.2 |  |  |
| Cc1nc2c([nH]1)C(=O)c1nccnc1C2=O | 19.8 | 82.5 |  |  |
| Cc1nc2c(n1-c1ccc(Br)cc1)C(=O)c1nccnc1C2=O | 1.3 | 45.5 |  |  |
| Cc1nc2c(n1-c1ccccc1)C(=O)c1nccnc1C2=O | 22.8 | 125 |  |  |
| Cc1nc2c(n1C(C)C)C(=O)c1nccnc1C2=O | 61.1 | 78.3 |  |  |
| Cc1nc2c(nc1C)C(=O)c1nccnc1C2=O | 16.7 | 74 |  |  |
| O=C1c2nccnc2C(=O)c2nc(-c3ccccc3)c(-c3ccccc3)nc21 | 82.5 | 120 |  |  |
| COc1cccc2c1C(=O)c1c(O)c3c(c(O)c1C2=O)C[C@@](O)(C(=O)CO)C[C@@H]3O[C@H]1C[C@H](N)[C@H](O)[C@H](C)O1 [DOXORUBICIN] | 3.13 | 0.29 |  |  |
| CISPLATIN |  |  | 86.5 | 3.87 |
